Results pooled from the literature.
Compare with care: the assays were run in different laboratories.
Target: Mitogen-activated protein kinase kinase kinase kinase 5 (MAP4K5, Homo sapiens, UniProt Q9Y4K4)

Compound	read-out	method	concentration	remaining binding
F[C@@H]1CCN(c2nccc(-c3cnn4ncccc34)n2)C1	binding		1 µM	79%
COc1cnc(Nc2cccc(S(N)(=O)=O)c2)nc1N1CCN(c2ccccc2)CC1	binding	competition with immobilised ligand	1 µM	100%
O=C(NCc1ncc(C(F)(F)F)cc1Cl)c1ccc2c(c1)C1(CCS(=O)(=O)CC1)[C@@H](C1CC1)N2S(=O)(=O)c1ccc(F)cc1	cell-free assay	competition with immobilised ligand	1 µM	100%
O=C(c1ccc(Nc2nccc(-c3cc4ccccc4s3)n2)cc1)N1CCC(N2CCCC2)CC1	binding	competition with immobilised ligand	1 µM	100%
O=C(NCC1CCOCC1)c1n[nH]cc1NC(=O)c1c(F)cccc1F	binding	competition with immobilised ligand	1 µM	89%
CCS(=O)(=O)c1cc2cc(C[C@](O)(CC(C)(C)c3ccc(F)cc3C(N)=O)C(F)(F)F)[nH]c2cn1	cell-free assay	competition with immobilised ligand	1 µM	100%
CN(C)c1nccc(-c2cnn3ncccc23)n1	binding		1 µM	88%
O=C(c1ccc(Nc2ncc(Cl)c(-c3ccc(Cl)s3)n2)cc1)N1CCC(N2CCCC2)CC1	binding	competition with immobilised ligand	1 µM	45%
CNC(=O)[C@@H]1CC[C@@H](n2c(-c3ccc4cnccc4c3)nc3ccc(C(=O)NCc4cccc(C(N)=O)c4)cc32)C1	binding	competition with immobilised ligand	1 µM	100%
CN(c1ccnc(CNc2nc(Nc3ccc4c(c3)CC(=O)N4)ncc2C(F)(F)F)n1)S(C)(=O)=O	cell-free assay	competition with immobilised ligand	1 µM	72%
COc1ncc2cc3ccccc3nc2c1C#N	cell-free assay	competition with immobilised ligand	5 µM	95%
N[C@@H]1CCN(c2nccc(-c3cnn4ncccc34)n2)C1	binding		1 µM	100%
O=c1nc(-c2ccccn2)sc2ccccc12	binding	competition with immobilised ligand	1 µM	100%
CN(c1nccc(-c2cnn3ncccc23)n1)C1CC1	binding		1 µM	3.2%
COc1ccc2c(O[C@@H]3C[C@H]4C(=O)N[C@]5(C(=O)O)CC5/C=C\CCCCC[C@H](NC(=O)OC5CCCC5)C(=O)N4C3)cc(-c3csc(NC(=O)C(C)C)n3)nc2c1C (some centres unmarked)	cell-free assay	competition with immobilised ligand	1 µM	100%
C[C@@H]1CCN(c2nccc(-c3cnn4ncccc34)n2)C1	binding		1 µM	93%
Cc1cnc(Nc2ccc(C(=O)N3CCC(N4CCCC4)CC3)cc2)nc1-c1cc2ccccc2s1	binding	competition with immobilised ligand	1 µM	51%
Nc1c(C(=O)NCc2ccc(C(=O)NCCCC3CCCCC3)cc2)cnn1-c1ccccc1	cell-free assay	competition with immobilised ligand	0.1 µM	100%
c1cnn2ncc(-c3ccnc(N4CCC45COC5)n3)c2c1	binding		1 µM	94%
FC(F)(F)Oc1cccc(-c2cnc3ccc(-c4ccncc4)nn23)c1	cell-free assay	competition with immobilised ligand	5 µM	77%
